ChEMBL document CHEMBL4270642, “Boronic ester-linked macrocyclic lipopeptides as serine protease inhibitors targeting Escherichia coli type I signal peptidase” (Eur J Med Chem, 2018)
Values after ≈ are worked out from the molar mass of the structure shown.

Experiments:
Pseudomonas aeruginosa [1] = test: Antibacterial activity against Pseudomonas aeruginosa PAO1 after 16 to 20 hrs by broth microdilution method; format: functional
Procedure, shortened: (§1)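 Broth microdilution in cation-adjusted Mueller-Hinton II per EUCAST/CLSI; two-fold compound series 64 down to 0.25 µg/mL final. Inoculum from fresh colonies (non-selective agar, 18-24 h, 35 ± 2 °C), adjusted to 0.5 McFarland, diluted to about 5 × 10^5 CFU/mL final. Static incubation 16-20 h at 35 ± 2 °C; MIC read visually as complete growth inhibition against medium-only wells.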

Escherichia coli [2] = test: Antibacterial activity against tolC deficient Escherichia coli CH3130 after 16 to 20 hrs by broth microdilution method; format: functional; procedure, shortened: as §1
[3] = target: Signal peptidase I (Escherichia coli K-12) (UniProt P00803); test: Inhibition of Escherichia coli type 1 signal peptidase lepB assessed as residual activity at 10 uM preincubated for 10 mins followed by Dabcyl-VGGTATAYGAFSRPGLE-(EDANS)-OH substrate addition measured after 2 hrs by FRET based assay (reference value: 100%)
Sequence of Signal peptidase I (Escherichia coli K-12) (P00803 whole entry): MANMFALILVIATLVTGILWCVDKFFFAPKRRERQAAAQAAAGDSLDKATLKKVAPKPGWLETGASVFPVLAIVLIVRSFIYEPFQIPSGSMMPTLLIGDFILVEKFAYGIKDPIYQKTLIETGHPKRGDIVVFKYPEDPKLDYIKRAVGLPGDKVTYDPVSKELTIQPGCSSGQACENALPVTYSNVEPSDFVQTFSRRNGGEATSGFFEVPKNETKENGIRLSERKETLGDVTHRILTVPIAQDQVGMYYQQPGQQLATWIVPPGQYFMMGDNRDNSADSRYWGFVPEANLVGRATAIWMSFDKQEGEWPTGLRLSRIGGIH
Procedure, shortened: (§2)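 EcLepB (about 50 nM estimated) preincubated 10 min with compound. Reaction started with Dabcyl/EDANS FRET peptide at 8 µM final (Km 20 µM). Fluorescence followed continuously at 535 nm, 22 °C, for 2 h. Cleavage rates plotted against inhibitor concentration; IC50 from non-linear regression of sigmoidal dose-response curves.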

[4] = target: Signal peptidase I (Escherichia coli K-12) (UniProt P00803); test: Inhibition of Escherichia coli type 1 signal peptidase lepB assessed as residual activity at 5 uM preincubated for 10 mins followed by Dabcyl-VGGTATAYGAFSRPGLE-(EDANS)-OH substrate addition measured after 2 hrs by FRET based assay (reference value: 100%); procedure, shortened: as §2
[5] = target: Signal peptidase I (Escherichia coli K-12) (UniProt P00803); test: Inhibition of Escherichia coli type 1 signal peptidase lepB assessed as residual activity at 0.625 uM preincubated for 10 mins followed by Dabcyl-VGGTATAYGAFSRPGLE-(EDANS)-OH substrate addition measured after 2 hrs by FRET based assay (reference value: 100%); procedure, shortened: as §2
Pseudomonas aeruginosa [6] = test: Antibacterial activity against efflux defective Pseudomonas aeruginosa PAO750 after 16 to 20 hrs by broth microdilution method; format: functional; procedure, shortened: as §1
[7] = target: Signal peptidase I (Escherichia coli K-12) (UniProt P00803); test: Inhibition of Escherichia coli type 1 signal peptidase lepB assessed as residual activity at 0.0006 uM preincubated for 10 mins followed by Dabcyl-VGGTATAYGAFSRPGLE-(EDANS)-OH substrate addition measured after 2 hrs by FRET based assay (reference value: 100%); procedure, shortened: as §2
[8] = target: Signal peptidase I (Escherichia coli K-12) (UniProt P00803); test: Inhibition of Escherichia coli type 1 signal peptidase lepB assessed as residual activity at 0.0391 uM preincubated for 10 mins followed by Dabcyl-VGGTATAYGAFSRPGLE-(EDANS)-OH substrate addition measured after 2 hrs by FRET based assay (reference value: 100%); procedure, shortened: as §2
[9] = target: Signal peptidase I (Escherichia coli K-12) (UniProt P00803); test: Inhibition of Escherichia coli type 1 signal peptidase lepB assessed as residual activity at 0.0024 uM preincubated for 10 mins followed by Dabcyl-VGGTATAYGAFSRPGLE-(EDANS)-OH substrate addition measured after 2 hrs by FRET based assay (reference value: 100%); procedure, shortened: as §2
[10] = target: Signal peptidase I (Escherichia coli K-12) (UniProt P00803); test: Inhibition of Escherichia coli type 1 signal peptidase lepB assessed as residual activity at 0.0012 uM preincubated for 10 mins followed by Dabcyl-VGGTATAYGAFSRPGLE-(EDANS)-OH substrate addition measured after 2 hrs by FRET based assay (reference value: 100%); procedure, shortened: as §2
HepG2 = test: Cytotoxicity against human HepG2 cells after 72 hrs by FMSA; format: cell-based; conditions: HepG2, 72 h
Procedure, shortened: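 HepG2 (ATCC) grown in EMEM with 10% FBS, pen/strep, 2 mM L-glutamine, used up to 20 passages. Seeded at 1000 cells/well, cultured overnight, then dosed acoustically from DMSO stocks. Eight two-fold dilutions in duplicate from top 64 or 32 µM; 72 h at 37 °C, 5% CO2. Fluorescein diacetate hydrolysis read at ex 485/em 530 nm; IC50 by non-linear regression.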

Signal peptidase I = Signal peptidase I (Escherichia coli K-12, UniProt P00803); test: Inhibition of Escherichia coli type 1 signal peptidase lepB preincubated for 10 mins followed by Dabcyl-VGGTATAYGAFSRPGLE-(EDANS)-OH substrate addition measured after 2 hrs by FRET based assay; procedure, shortened: as §2
Sequence of Signal peptidase I (P00803 whole entry): as above

[11] = target: Signal peptidase I (Escherichia coli K-12) (UniProt P00803); test: Inhibition of Escherichia coli type 1 signal peptidase lepB assessed as residual activity at 0.0195 uM preincubated for 10 mins followed by Dabcyl-VGGTATAYGAFSRPGLE-(EDANS)-OH substrate addition measured after 2 hrs by FRET based assay (reference value: 100%); procedure, shortened: as §2
Acinetobacter baumannii = test: Antibacterial activity against Acinetobacter baumannii ATCC 19606 after 16 to 20 hrs by broth microdilution method; format: functional; conditions: ATCC 19606 = CIP 70.34 = JCM 6841; procedure, shortened: as §1
[12] = target: Signal peptidase I (Escherichia coli K-12) (UniProt P00803); test: Inhibition of Escherichia coli type 1 signal peptidase lepB assessed as residual activity at 1.25 uM preincubated for 10 mins followed by Dabcyl-VGGTATAYGAFSRPGLE-(EDANS)-OH substrate addition measured after 2 hrs by FRET based assay (reference value: 100%); procedure, shortened: as §2
[13] = target: Signal peptidase I (Escherichia coli K-12) (UniProt P00803); test: Inhibition of Escherichia coli type 1 signal peptidase lepB assessed as residual activity at 0.0781 uM preincubated for 10 mins followed by Dabcyl-VGGTATAYGAFSRPGLE-(EDANS)-OH substrate addition measured after 2 hrs by FRET based assay (reference value: 100%); procedure, shortened: as §2
[14] = target: Signal peptidase I (Escherichia coli K-12) (UniProt P00803); test: Inhibition of Escherichia coli type 1 signal peptidase lepB assessed as residual activity at 0.0049 uM preincubated for 10 mins followed by Dabcyl-VGGTATAYGAFSRPGLE-(EDANS)-OH substrate addition measured after 2 hrs by FRET based assay (reference value: 100%); procedure, shortened: as §2
[15] = target: Signal peptidase I (Escherichia coli K-12) (UniProt P00803); test: Inhibition of Escherichia coli type 1 signal peptidase lepB assessed as residual activity at 0.3125 uM preincubated for 10 mins followed by Dabcyl-VGGTATAYGAFSRPGLE-(EDANS)-OH substrate addition measured after 2 hrs by FRET based assay (reference value: 100%); procedure, shortened: as §2
Escherichia coli [16] = test: Antibacterial activity against Escherichia coli D22 CGSG 5163 harboring Ips mutant after 16 to 20 hrs by broth microdilution method; format: functional
Procedure, shortened: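 Broth microdilution in cation-adjusted Mueller-Hinton II broth, following EUCAST and CLSI guidelines. Two-fold series at final concentrations 64 down to 0.25 µg/mL, with medium-only and growth controls. Inoculum from fresh colonies (18-24 h, 35 °C ± 2 °C) adjusted to 0.5 McFarland, final ≈5 × 10^5 CFU/mL. Plates incubated unshaken 16-20 h at 35 °C ± 2 °C. MIC read visually as complete inhibition of growth.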

[17] = Hemolytic activity in human RBC at 100 uM after 45 mins by spectrophotometric method relative to control; format: ADME, cell-based, Erythrocyte; conditions: red blood cells (erythrocytes), read-out: Activity
Procedure, shortened: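 Heparinized human blood; red cells washed three times in Tyrode buffer pH 7.4. Compound at 100 µM final with 1% DMSO and 50% RBC, shaken (250 rpm) 45 min at 37 °C. Cells pelleted (1000 × g, 10 min); supernatant haemoglobin at 540 nm. Percent lysis relative to buffer-only and 2% Triton X-100 controls.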

Escherichia coli [18] = test: Antibacterial activity against Escherichia coli ATCC 25922 after 16 to 20 hrs by broth microdilution method; format: functional; procedure, shortened: as §1
Klebsiella pneumoniae = test: Antibacterial activity against Klebsiella pneumoniae ATCC 13883 after 16 to 20 hrs by broth microdilution method; format: functional; procedure, shortened: as §1
Staphylococcus aureus = test: Antibacterial activity against Staphylococcus aureus ATCC 29213 after 16 to 20 hrs by broth microdilution method; format: functional; procedure, shortened: as §1
[19] = target: Signal peptidase I (Escherichia coli K-12) (UniProt P00803); test: Inhibition of Escherichia coli type 1 signal peptidase lepB assessed as residual activity at 0.1563 uM preincubated for 10 mins followed by Dabcyl-VGGTATAYGAFSRPGLE-(EDANS)-OH substrate addition measured after 2 hrs by FRET based assay (reference value: 100%); procedure, shortened: as §2
[20] = target: Signal peptidase I (Escherichia coli K-12) (UniProt P00803); test: Inhibition of Escherichia coli type 1 signal peptidase lepB assessed as residual activity at 2.5 uM preincubated for 10 mins followed by Dabcyl-VGGTATAYGAFSRPGLE-(EDANS)-OH substrate addition measured after 2 hrs by FRET based assay (reference value: 100%); procedure, shortened: as §2
[21] = target: Signal peptidase I (Escherichia coli K-12) (UniProt P00803); test: Inhibition of Escherichia coli type 1 signal peptidase lepB assessed as residual activity at 0.0098 uM preincubated for 10 mins followed by Dabcyl-VGGTATAYGAFSRPGLE-(EDANS)-OH substrate addition measured after 2 hrs by FRET based assay (reference value: 100%); procedure, shortened: as §2

| SMILES | MIC (Pseudomonas aeruginosa [1]) [µg/mL] | MIC (Escherichia coli [2]) [µg/mL] | Activity [3] [%] | Activity [4] [%] | Activity [5] [%] | MIC (Pseudomonas aeruginosa [6]) [µg/mL] | Activity [7] [%] | Activity [8] [%] | Activity [9] [%] | Activity [10] [%] | IC50 (HepG2) [nM] | IC50 (Signal peptidase I) [nM] | Activity [11] [%] | MIC (Acinetobacter baumannii) [µg/mL] | Activity [12] [%] | Activity [13] [%] | Activity [14] [%] | Activity [15] [%] | MIC (Escherichia coli [16]) [µg/mL] | hemolysis at 0.75 h, 100 µM [17] [%] | also measured |
| --- | --- | --- | --- | --- | --- | --- | --- | --- | --- | --- | --- | --- | --- | --- | --- | --- | --- | --- | --- | --- | --- |
| CCCCCCc1ccc(-c2ccc(C(=O)N[C@@H](CCCN)C(=O)N(C)[C@H](C(=O)N[C@@H](C)C(=O)N[C@H]3Cc4cn(nn4)CCCN4C[C@@H]5OB(O[C@@H]5C4)[C@H](C)NC3=O)[C@@H](C)O)cc2)cc1 | > 64 | 16 (≈ 17.8 µM) | 3.7 | 8 | 30.7 | 64 (≈ 71.2 µM) | 95.8 | 69.9 | 95.7 | 95.3 | 8500 | 98 | 75.7 | 64 (≈ 71.2 µM) | 23.6 | 52.1 | 92.7 | 34.2 | 32 (≈ 35.6 µM) | 9.6 | MIC (Escherichia coli [18]): 64 µg/mL (≈ 71.2 µM); MIC (Klebsiella pneumoniae): 32 µg/mL (≈ 35.6 µM); MIC (Staphylococcus aureus): 32 µg/mL (≈ 35.6 µM); Activity [19]: 40%; Activity [20]: 18.2%; Activity [21]: 88.1% |
| CCCCCCc1ccc(-c2ccc(C(=O)N[C@@H](Cc3cnc[nH]3)C(=O)N[C@H](C(=O)N[C@@H](C)C(=O)N[C@H]3Cc4cn(nn4)CCCN4C[C@@H]5OB(O[C@@H]5C4)[C@H](C)NC3=O)[C@@H](C)O)cc2)cc1 | > 64 | > 64 | 20.8 | 25 | 34.2 | > 64 | 94.5 | 76.7 | 94.7 | 94 | 5400 | 107 | 81 | > 64 | 34.1 | 66.2 | 90.8 | 39.7 | 64 (≈ 70.5 µM) | 4.1 | MIC (Escherichia coli [18]): > 64 µg/mL; MIC (Klebsiella pneumoniae): > 64 µg/mL; MIC (Staphylococcus aureus): > 64 µg/mL; Activity [19]: 52%; Activity [20]: 27.8%; Activity [21]: 91.4% |
| CCCCCCc1ccc(-c2ccc(C(=O)N[C@@H](CCCNC(=N)N)C(=O)N[C@H](C(=O)N[C@@H](C)C(=O)N[C@H]3Cc4cn(nn4)CCCN4C[C@@H]5OB(O[C@@H]5C4)[C@H](C)NC3=O)[C@@H](C)O)cc2)cc1 | > 64 | 4 (≈ 4.32 µM) | 22.9 | 27.7 | 36 | 32 (≈ 34.5 µM) | 108 | 76.8 | 102 | 106 | 2400 | 41 | 97.2 | 16 (≈ 17.3 µM) | 35.7 | 46.5 | 105 | 39.1 | 8 (≈ 8.63 µM) | 21 | MIC (Escherichia coli [18]): 16 µg/mL (≈ 17.3 µM); MIC (Klebsiella pneumoniae): 16 µg/mL (≈ 17.3 µM); MIC (Staphylococcus aureus): 16 µg/mL (≈ 17.3 µM); Activity [19]: 41.7%; Activity [20]: 32.8%; Activity [21]: 101% |
| CCCCCCc1ccc(-c2ccc(C(=O)N[C@@H](CCCN)C(=O)N[C@H](C(=O)N[C@@H](C)C(=O)N[C@H]3Cc4cn(nn4)CCO[C@@H]4C[C@@H]5OB(O[C@@H]5C4)[C@H](C)NC3=O)[C@@H](C)O)cc2)cc1 | 64 (≈ 72.2 µM) | 4 (≈ 4.52 µM) | -2.5 | 4 | 27.1 | 32 (≈ 36.1 µM) | 95.3 | 77.8 | 90.6 | 90.7 | 8000 | 175 | 84.3 | 8 (≈ 9.03 µM) | 42.2 | 65.2 | 91 | 39.1 | 4 (≈ 4.52 µM) | 10.6 | MIC (Escherichia coli [18]): 16 µg/mL (≈ 18.1 µM); MIC (Klebsiella pneumoniae): 8 µg/mL (≈ 9.03 µM); MIC (Staphylococcus aureus): 2 µg/mL (≈ 2.26 µM); Activity [19]: 57.6%; Activity [20]: 27.1%; Activity [21]: 94.3% |
